Legend:
HFF [1] = assay: Compound was tested for antiviral activity against human cytomegalovirus (HCMV) by plaque reduction assay using HFF cells; type: functional, cell-based
In short: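 HCMV plaque reduction assay in HFF cells, run in duplicate. Value reported as IC50. Highest concentration tested 10 or 100.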

Human alphaherpesvirus 1 = assay: Compound was tested for antiviral activity against herpes simplex virus type 1 (HSV-1); type: functional, organism-based
In short: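 HSV-1 activity read by ELISA in quadruplicate wells, with the plaque assay used for the DHPG control. Value reported as IC50. Top concentration tested 10 or 100.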

HFF [2] = assay: Compound was tested for visual cytotoxicity on human foreskin fibroblasts (HFF) cells; type: functional, cell-based
In short: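 Cytotoxicity in HFF cells scored visually at the time HCMV plaques were counted. Results from duplicate experiments.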

[3] = Compound was tested for inhibition activity of human oral carcinoma cell line (KB ) cells in quadruplicate assay.; type: functional, cell-based
In short: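 KB cell growth inhibition was run in quadruplicate wells and reported as IC50, meaning the concentration that halves growth. Values marked > indicate that 50% inhibition was not reached at the highest concentration tested.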

HFF [4] = assay: Compound was tested for antiviral activity against human cytomegalovirus (HCMV) by yield reduction assay using HFF cells; type: functional
In short: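 HCMV yield reduction assay in HFF cells, run in duplicate. Value reported as IC90. Highest concentration tested 10 or 100.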

| Compound | IC50 (HFF [1]) | IC50 (Human alphaherpesvirus 1) | IC50 (HFF [2]) | IC50 [3] | IC90 (HFF [4]) |
| --- | --- | --- | --- | --- | --- |
| OC[C@H]1O[C@@H](n2cnc3cc(Cl)c(Cl)cc32)[C@H](F)[C@@H]1O | > 100 µM | > 100 µM | > 100 µM | > 100 µM | – |
| O[C@H]1[C@H](OC(c2ccccc2)(c2ccccc2)c2ccccc2)[C@@H](COC(c2ccccc2)(c2ccccc2)c2ccccc2)O[C@H]1n1c(Cl)nc2cc(Cl)c(Cl)cc21 | > 10 µM | > 100 µM | > 100 µM | > 100 µM | – |
| Clc1cc2nc(Cl)n([C@@H]3O[C@H](COC(c4ccccc4)(c4ccccc4)c4ccccc4)[C@@H](OC(c4ccccc4)(c4ccccc4)c4ccccc4)[C@@H]3OC(c3ccccc3)(c3ccccc3)c3ccccc3)c2cc1Cl | > 10 µM | > 100 µM | > 100 µM | > 100 µM | – |
| OC[C@H]1O[C@@H](n2c(Cl)nc3cc(Cl)c(Cl)cc32)[C@@H](F)[C@@H]1O | 8 µM | 50 µM | 32 µM | 60 µM | 8 µM |
| OC[C@H]1O[C@@H](n2c(Br)nc3cc(Cl)c(Cl)cc32)[C@H](F)[C@@H]1O | 17 µM | > 100 µM | 100 µM | 80 µM | – |
| O=C(OC[C@H]1O[C@@H](n2c(Cl)nc3cc(Cl)c(Cl)cc32)[C@@H](F)[C@@H]1OC(=O)c1ccccc1)c1ccccc1 | – | – | – | 100 µM | – |
| CC(C)Nc1nc2cc(Cl)c(Cl)cc2n1[C@@H]1O[C@H](CO)[C@@H](O)[C@H]1F | > 100 µM | > 100 µM | > 100 µM | > 100 µM | – |
| OC[C@H]1O[C@@H](n2c(Cl)nc3cc(Cl)c(Cl)cc32)C(O)[C@@H]1F (stereo not given in full) | 9.4 µM | > 100 µM | 40 µM | > 100 µM | 13 µM |
| OC[C@H]1O[C@@H](n2c(Br)nc3cc(Cl)c(Cl)cc32)[C@H](O)[C@@H]1O | – | – | – | > 100 µM | 0.2 µM |
| OC[C@H]1O[C@@H](n2c(Cl)nc3cc(Cl)c(Cl)cc32)[C@H](O)[C@@H]1O | – | – | – | 210 µM | 1.4 µM |
| OC[C@H]1O[C@@H](n2cnc3cc(Cl)c(Cl)cc32)[C@H](O)[C@@H]1O [DICHLORORIBOBENZIMIDAZOLE] | – | – | – | 36 µM | 19 µM |
| Nc1nc2c(ncn2COC(CO)CO)c(=O)[nH]1 [GANCICLOVIR] | – | – | > 100 µM | > 100 µM | 1.6 µM |
